Source: PubChem BioAssay
Most compounds without a hit are left out; they make up all but 0.79% or so of the library.
hIAP inh – human IAP inhibitors, primary screen, biochemical, luminescence, uHTS. Intestinal-type alkaline phosphatase (Homo sapiens), P09923. purified IAP, CDP-Star luminescence, 30 min. inhibition, % at 10 µM. 330,000 compounds, 0.12% hits. AID 2544, 2010;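 active means inhibition reaching a set limit with compound at 10 µM in the primary screen, cut at about 35% in these data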
Target sequence (P09923 whole entry, looked up): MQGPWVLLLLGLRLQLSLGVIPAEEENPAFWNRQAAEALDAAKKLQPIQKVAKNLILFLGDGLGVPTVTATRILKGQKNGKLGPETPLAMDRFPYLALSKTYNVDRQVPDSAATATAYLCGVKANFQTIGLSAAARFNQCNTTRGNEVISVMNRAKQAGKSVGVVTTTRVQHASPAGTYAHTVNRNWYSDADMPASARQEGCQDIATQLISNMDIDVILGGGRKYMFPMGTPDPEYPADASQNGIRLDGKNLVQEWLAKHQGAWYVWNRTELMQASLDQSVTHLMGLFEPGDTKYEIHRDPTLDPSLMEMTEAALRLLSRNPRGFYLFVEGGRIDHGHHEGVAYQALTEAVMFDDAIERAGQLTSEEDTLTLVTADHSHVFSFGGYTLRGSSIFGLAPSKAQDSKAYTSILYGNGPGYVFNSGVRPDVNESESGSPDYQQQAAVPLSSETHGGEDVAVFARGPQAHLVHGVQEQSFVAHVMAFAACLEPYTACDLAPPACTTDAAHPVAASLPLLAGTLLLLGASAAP
mIAP block – inhibitors of mouse IAP, primary screen, biochemical, luminescence, uHTS | intestinal alkaline phosphatase [Mus musculus] | purified mouse IAP, CDP-Star luminescence, 30 min | inhibition, % at 10 µM | 330,000 compounds, 0.2% hits;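 active means inhibition of at least 40% at 10 µM in the primary screen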
hIAP activ – human IAP activators, primary screen, biochemical, luminescence, uHTS | Intestinal-type alkaline phosphatase (Homo sapiens), P09923 | purified human IAP, CDP-Star luminescence, 30 min; stronger effect = higher value; 1 = vehicle-only enzyme, 0 = enzyme-free background | activation factor at 10 µM | 330,000 compounds, 0.16% hits;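 active means activation factor of the enzyme at least 2-fold when tested at 20 µM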
mIAP activ – activators of mouse IAP, primary screen, biochemical, luminescence, uHTS | intestinal alkaline phosphatase [Mus musculus] | muIAP, CDP-Star luminescence, 30 min; stronger effect = higher value; 1 = vehicle-only enzyme signal, 0 = enzyme-free wells | activation factor at 10 µM | 330,000 compounds, 0.24% hits | AID 2805, 2010;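 active means activation factor of at least 2 at 20 µM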
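System: Mouse IAP enzyme | Also added: CDP-Star substrate | Dosing: Compounds dispensed in DMSO | Schedule: 30 min enzyme-substrate-compound incubation at room temperature | Technique: Chemiluminescence readout | Control set: DMSO-only wells and no-enzyme negative control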
bIAP act – bovine intestinal alkaline phosphatase activators, primary screen, biochemical, bovine IAP, CDP-star luminescence. purified bovine IAP, 30 min; stronger effect = higher value; fold of DMSO-control signal, blank-subtracted. AID 1016, 2008. activation factor at 20 µM. 200,000 compounds, 0.17% hits;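 active means activation factor of 2 or more at 20 µM, a signal rise over negative controls twice the positive control's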
bIAP inh – bovine intestinal alkaline phosphatase inhibitors, primary screen, selectivity assay for TNAP inhibitor project, biochemical, bovine IAP, CDP-star luminescence; alkaline phosphatase, intestinal [Bos taurus]; purified bovine IAP, 30 min; inhibition, % at 20 µM; 190,000 tested, under 10 active;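 active means over 50% inhibition of intestinal alkaline phosphatase at 20 µM in the single-dose screen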
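Assay system – bovine IAP enzyme · Quantity – bovine IAP at 1/65,000,000 final dilution · Detection – CDP-star luminescence signal · Times – 30 min reaction at room temperature · Also added – CDP-star substrate at 30 µM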
hIAP act confirm – human IAP activators, confirmation, biochemical, luminescence, single concentration, uHTS hits; shares compounds with hIAP activ; purified IAP, CDP-Star luminescence, 30 min; stronger effect = lower value; activation (%Activity, negative = activation), % at 8.3 µM; 880 compounds, 10% hits; AID 434926, 2010;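 active means at least twofold enzyme activation in any of six single-dose repeats, which the averaged readout prints as negative percent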
Large screens that a line does not name were inactive (follow-up assays come after a bar, where shown).

O=C(NCc1ccccn1)C(=O)Nc1nc(-c2ccccc2)cs1	hIAP activ 2.2 (no result: bIAP act, bIAP inh) | hIAP act confirm inactive
CNC(=O)c1[nH]cnc1C(=O)Nc1ccccc1	none (no result: bIAP act, bIAP inh)
Cc1c(C(C)NC(=O)Nc2ccc(F)cc2F)cnn1C (stereo unspecified)	hIAP activ 2.1 | hIAP act confirm inactive
C/C(=N/NC(=O)c1ccc(Br)o1)C(C)C	none
COc1ccc(-c2nnc(SCC(=O)N3CCOCC3)n2C)cc1OC	hIAP activ 2.3 | hIAP act confirm inactive
O=C(Nc1cccc(Cl)c1)N1CCCCCC1	hIAP inh 38 (no result: bIAP act, bIAP inh) | hIAP act confirm inactive
Cc1ccc(N/C(N)=N/c2nc3c(c(=O)[nH]2)CCCC3)c(C)c1	none
O=C(NNc1nc(=O)c2cccnc2s1)c1ccccc1O	hIAP activ 2.86 | hIAP act confirm inactive
COc1ccccc1NS(=O)(=O)c1cccc(C(=O)N/N=C(\C)c2cccnc2)c1	none (no result: bIAP act, bIAP inh)
Cc1cc(C)c(C#N)c(SC(C(=O)NC(C)(C)C)c2ccccc2)n1 (stereo unspecified)	none (no result: bIAP act, bIAP inh)
O=C(C1CCN(C2CC(=O)N(c3cccc(Cl)c3)C2=O)CC1)N1CCCC1 (stereo unspecified)	hIAP activ 2.9 | hIAP act confirm inactive
COc1ccc(CCNC(=O)c2cc(-c3ccc(C)cc3O)n[nH]2)cc1OC	hIAP activ 2.1 | hIAP act confirm inactive
O=C(NC(=S)NNC(=O)c1ccccc1O)c1ccc(F)cc1	hIAP activ 2.08 (no result: bIAP act, bIAP inh) | hIAP act confirm inactive
CCc1cc2ccc(C)cc2nc1SCC(=O)N1CCN(C(=O)c2ccco2)CC1	hIAP activ 2.1 | hIAP act confirm inactive
CC(C)NC(=O)N(C)C[C@H]1Oc2ccc(NC(=O)Nc3ccc4c(c3)OCO4)cc2C(=O)N([C@H](C)CO)C[C@@H]1C	none (no result: bIAP act, bIAP inh)
CC1(NC(=O)c2cc(S(=O)(=O)N3CCCCC3)ccc2Cl)CCS(=O)(=O)C1 (stereo unspecified)	none
CC(NC(=O)CSc1ncccn1)c1ccccc1 (stereo unspecified)	hIAP inh 66.7 | hIAP act confirm inactive
COCCNC(=S)N=Nc1c(O)[nH]c2ccc([N+](=O)[O-])cc12	hIAP activ 2.4 (no result: bIAP act, bIAP inh) | hIAP act confirm inactive
O=C(NNC(=O)c1ncc(Cl)c(Cl)c1Cl)c1ccc(F)cc1	hIAP activ 2.2 (no result: bIAP act, bIAP inh) | hIAP act confirm inactive
COc1cccc(/C=N/NC(=O)c2ccc(=O)[nH]n2)c1O	hIAP activ 2.4 (no result: bIAP act, bIAP inh) | hIAP act confirm inactive
CCCCC(CC)C(=O)Nc1cc(=O)[nH]c2nc3ccccc3n12 (stereo unspecified)	hIAP activ 2.02 (no result: bIAP act, bIAP inh) | hIAP act confirm inactive
O=C(NNc1c2ccccc2nc2ccccc12)c1ccccc1O	none
Cc1oc2ccc(NS(=O)(=O)c3cccc4cccnc34)cc2c1C(=O)OC(C)C	none
COCCN(C(=O)CNC(=O)c1ccco1)C(C(=O)NC1CCCC1)c1ccc(F)cc1 (stereo unspecified)	none (no result: bIAP act, bIAP inh)
O=C(NCCN1CCN(c2ccccc2)CC1)Nc1ccccc1Br	none (no result: bIAP act, bIAP inh)
CCn1nc(NS(=O)(=O)c2ccccc2)c2cc3ccc(C)cc3nc21	hIAP inh 38.6 (no result: bIAP act, bIAP inh) | hIAP act confirm inactive
S=C(Nc1ccccc1Oc1ccccc1)NC1CCCC1	none
CN(Cc1nc(-c2ccccc2)no1)C(=O)c1ccco1	none (no result: bIAP act, bIAP inh)
Cc1cc(C)c(O)c(-c2cc(C(=O)NCCc3ccc(S(N)(=O)=O)cc3)[nH]n2)c1	none (no result: bIAP act, bIAP inh)
CCCCCCn1nc(C(=O)N(CCCC)c2c(N)n(CCC)c(=O)[nH]c2=O)c2ccccc2c1=O	none (no result: bIAP act, bIAP inh)
CC(/C=N/NC(=O)CCn1nnc2ccccc21)=C\c1ccccc1	hIAP inh 35 | hIAP act confirm -89
